≈ marks a conversion by molar mass, not a printed value.
Assays:
Type in all cases: functional
[1] = Selectivity index, ratio of IC50 for human PBMC to MIC for multidrug-resistant Mycobacterium tuberculosis 357/2005
How it was run: (§1)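 SI = PBMC IC50 (MTT cytotoxicity) divided by the MIC against the named M. tuberculosis strain. MIC taken after 14 days of incubation at 37 °C by the micromethod.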

[2] = Selectivity index, ratio of IC50 for human PBMC to MIC for multidrug-resistant Mycobacterium tuberculosis 53/2009; how it was run: as §1
[3] = Selectivity index, ratio of IC50 for human PBMC to MIC for multidrug-resistant Mycobacterium tuberculosis 362/1998; how it was run: as §1
[4] = Selectivity index, ratio of IC50 for human PBMC to MIC for multidrug-resistant Mycobacterium tuberculosis 9449/2007; how it was run: as §1
[5] = test system: Mycobacterium tuberculosis; test: Antimycobacterial activity against multidrug-resistant Mycobacterium tuberculosis 357/2005 after 14 days by micromethod; details: 357/2005, 336 h
How it was run: (§2)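 Clinical MDR/XDR M. tuberculosis strains, all resistant to INH, RIF, rifabutine and streptomycin, some with further resistances. Tested by the MIC micromethod across a concentration series descending from 1000.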

[6] = test system: Mycobacterium tuberculosis; test: Antimycobacterial activity against multidrug-resistant Mycobacterium tuberculosis 357/2005 after 21 days by micromethod; details: 357/2005, 504 h; how it was run: as §2
[7] = test system: Mycobacterium tuberculosis; test: Antimycobacterial activity against multidrug-resistant Mycobacterium tuberculosis 53/2009 after 14 days by micromethod; details: 53/2009, 336 h; how it was run: as §2
[8] = test system: Mycobacterium tuberculosis; test: Antimycobacterial activity against multidrug-resistant Mycobacterium tuberculosis 53/2009 after 21 days by micromethod; details: 53/2009, 504 h
How it was run: (§3)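 MDR M. tuberculosis strains, all resistant to INH, RIF, rifabutine and streptomycin (9449/2007 to these four). Micromethod with compounds added as DMSO solutions in a twofold series from 1000 μmol/L downward; lowest level used 1 μmol/L. Incubated at 37 °C and read at 14 and 21 days; MIC is the lowest concentration giving growth inhibition.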

[9] = test system: Mycobacterium tuberculosis; test: Antimycobacterial activity against extensively drug resistant Mycobacterium tuberculosis Praha 1 after 14 days by micromethod; details: Praha 1, 336 h; how it was run: as §2
[10] = test system: Mycobacterium tuberculosis; test: Antimycobacterial activity against extensively drug resistant Mycobacterium tuberculosis Praha 1 after 21 days by micromethod; details: Praha 1, 504 h; how it was run: as §2
[11] = test system: Mycobacterium tuberculosis; test: Antimycobacterial activity against extensively drug resistant Mycobacterium tuberculosis Praha 131 after 14 days by micromethod; details: Praha 131, 336 h; how it was run: as §2
[12] = test system: Mycobacterium tuberculosis; test: Antimycobacterial activity against extensively drug resistant Mycobacterium tuberculosis Praha 131 after 21 days by micromethod; details: Praha 131, 504 h; how it was run: as §2
[13] = test system: Mycobacterium tuberculosis; test: Antimycobacterial activity against multidrug-resistant Mycobacterium tuberculosis 362/1998 after 14 days by micromethod; details: 362/199, 336 h; how it was run: as §2
[14] = test system: Mycobacterium tuberculosis; test: Antimycobacterial activity against multidrug-resistant Mycobacterium tuberculosis 362/1998 after 21 days by micromethod; details: 362/1998, 504 h; how it was run: as §2
[15] = test system: Mycobacterium tuberculosis; test: Antimycobacterial activity against multidrug-resistant Mycobacterium tuberculosis 9449/2007 after 14 days by micromethod; details: 9449/2007, 336 h; how it was run: as §3
[16] = test system: Mycobacterium tuberculosis; test: Antimycobacterial activity against multidrug-resistant Mycobacterium tuberculosis 9449/2007 after 21 days by micromethod; details: 9449/2007, 504 h; how it was run: as §3

Row | Compound | Selectivity Index [1] | Selectivity Index [2] | Selectivity Index [3] | Selectivity Index [4] | MIC [5] | MIC [6] | MIC [7] | MIC [8] | MIC [9] | MIC [10] | MIC [11] | MIC [12] | MIC [13] | MIC [14] | MIC [15] | MIC [16]
1 | CC(=O)N[C@@H](Cc1ccccc1)C(=O)Oc1ccc(Br)cc1C(=O)Nc1ccc(C(F)(F)F)cc1 | 24.1 | 24.1 | 24.1 | 24.1 | 2 µM (≈ 1.1 µg/mL) | 2 µM (≈ 1.1 µg/mL) | 1 µM (≈ 0.549 µg/mL) | 2 µM (≈ 1.1 µg/mL) | 1 µM (≈ 0.549 µg/mL) | 2 µM (≈ 1.1 µg/mL) | 2 µM (≈ 1.1 µg/mL) | 2 µM (≈ 1.1 µg/mL) | 1 µM (≈ 0.549 µg/mL) | 1 µM (≈ 0.549 µg/mL) | 1 µM (≈ 0.549 µg/mL) | 2 µM (≈ 1.1 µg/mL)
2 | NNC(=O)c1ccncc1 [ISONIAZID] | – | – | – | – | 14.6 µM (≈ 2 µg/mL) | 14.6 µM (≈ 2 µg/mL) | 14.6 µM (≈ 2 µg/mL) | 14.6 µM (≈ 2 µg/mL) | 14.6 µM (≈ 2 µg/mL) | 14.6 µM (≈ 2 µg/mL) | 14.6 µM (≈ 2 µg/mL) | 14.6 µM (≈ 2 µg/mL) | 14.6 µM (≈ 2 µg/mL) | 14.6 µM (≈ 2 µg/mL) | 58.3 µM (≈ 8 µg/mL) | 58.3 µM (≈ 8 µg/mL)
3 | CC(=O)N[C@@H](Cc1ccccc1)C(=O)Oc1ccc(Cl)cc1C(=O)Nc1ccc(Cl)c(Cl)c1 | 22 | 22 | 22 | 22 | 2 µM (≈ 1.01 µg/mL) | 2 µM (≈ 1.01 µg/mL) | 1 µM (≈ 0.506 µg/mL) | 2 µM (≈ 1.01 µg/mL) | 1 µM (≈ 0.506 µg/mL) | 2 µM (≈ 1.01 µg/mL) | 2 µM (≈ 1.01 µg/mL) | 2 µM (≈ 1.01 µg/mL) | 1 µM (≈ 0.506 µg/mL) | 2 µM (≈ 1.01 µg/mL) | 2 µM (≈ 1.01 µg/mL) | 4 µM (≈ 2.02 µg/mL)
4 | CC(=O)N[C@@H](Cc1ccccc1)C(=O)Oc1ccc(Cl)cc1C(=O)Nc1ccc(C(F)(F)F)cc1 | 6.1 | 6.1 | 6.1 | 6.1 | 1 µM (≈ 0.505 µg/mL) | 2 µM (≈ 1.01 µg/mL) | 1 µM (≈ 0.505 µg/mL) | 1 µM (≈ 0.505 µg/mL) | 1 µM (≈ 0.505 µg/mL) | 2 µM (≈ 1.01 µg/mL) | 1 µM (≈ 0.505 µg/mL) | 2 µM (≈ 1.01 µg/mL) | 1 µM (≈ 0.505 µg/mL) | 1 µM (≈ 0.505 µg/mL) | 2 µM (≈ 1.01 µg/mL) | 2 µM (≈ 1.01 µg/mL)
